Experimental data gathered from unrelated publications.
Protocols differ between the studies behind these lines.
Target: Serine/threonine-protein kinase PLK3 (PLK3, Homo sapiens, UniProt Q9H4B4)

| SMILES | test | setting | remaining binding [%] |
| --- | --- | --- | --- |
| CCOCCn1cc(C(=O)Nc2ccc(-n3nc(-c4cccnc4)cc3C(F)(F)F)cn2)ccc1=O | cell-free assay, competition with immobilised ligand | 1 µM | 84 |
| CNC(=O)[C@@H]1CC[C@@H](n2c(-c3ccc4cnccc4c3)nc3ccc(C(=O)NCc4cccc(C(N)=O)c4)cc32)C1 | binding, competition with immobilised ligand | 1 µM | 100 |
| CN(c1nccc(-c2cnn3ncccc23)n1)C1CC1 | binding | 1 µM | 86 |
| Cc1cnc(Nc2ccc(C(=O)N3CCC(N4CCCC4)CC3)cc2)nc1-c1cc2ccccc2s1 | binding, competition with immobilised ligand | 1 µM | 42 |
| COCCOc1nc(-c2ccc(Cl)nc2)nc2c1CN(C(=O)c1ncn3ccccc13)CC2 | cell-free assay, competition with immobilised ligand | 0.1 µM | 100 |
| CN(C)c1nccc(-c2cnn3ncccc23)n1 | binding | 1 µM | 83 |
| O=C(c1ccc(Nc2nccc(-c3cc4ccccc4s3)n2)cc1)N1CCC(N2CCCC2)CC1 | binding, competition with immobilised ligand | 1 µM | 81 |
| C[C@@H]1CN(c2ccc3ncc(-c4ccc5[nH]nc(C6CC6)c5c4)n3n2)C[C@H](C)O1 | binding, competition with immobilised ligand | 0.5 µM | 98 |
| C[C@H](NC(=O)c1cnc2n1[C@](C)(Cc1ccc(C#N)cc1)C(=O)N2c1cc(Cl)c(F)c(Cl)c1)C(=O)NC1(c2ccccn2)CC1 | cell-free assay, competition with immobilised ligand | 1 µM | 81 |
| Nc1ncc2c(n1)-c1c([nH]c3ccc(C#CC4CC4)cc13)CCCC2 | binding, competition with immobilised ligand | 1 µM | 99 |
| O=C(O)c1cc(-c2ccc(C3CCNCC3)cc2)c2ccc(-c3ccc(C(F)(F)F)cc3)cc2c1 | cell-free assay, competition with immobilised ligand | 1 µM | 100 |
| N[C@@H]1CCN(c2nccc(-c3cnn4ncccc34)n2)C1 | binding | 1 µM | 100 |
| O=C(NCC1CCOCC1)c1n[nH]cc1NC(=O)c1c(F)cccc1F | binding, competition with immobilised ligand | 1 µM | 89 |
| C[C@H]1CCN(c2nccc(-c3cnn4ncccc34)n2)C1 | binding | 1 µM | 75 |
| O=C(Nc1cccnn1)N1CC(C/C=C/c2cncc(Oc3ccc(C(F)(F)F)cn3)n2)C1 | cell-free assay, competition with immobilised ligand | 1 µM | 80 |
| CN(CCCC(F)(F)F)c1nccc(-c2cnn3ncccc23)n1 | binding | 1 µM | 100 |
| CC(C)(C)c1ccc(-c2nc(CBr)nn2-c2cccc(O)c2)cc1 | cell-free assay, competition with immobilised ligand | 10 µM | 98 |
| CN(C)c1ncc(F)c(-c2cnn3ncccc23)n1 | binding | 1 µM | 79 |
| COc1cnc(Nc2cccc(S(N)(=O)=O)c2)nc1N1CCN(c2ccccc2)C(=O)C1 | binding, competition with immobilised ligand | 1 µM | 63 |
| C[C@@H]1CN(c2cc(-c3n[nH]c4ccc(OC5(C)CC5)cc34)ncn2)C[C@H](C)O1 | cell-free assay, competition with immobilised ligand | 0.1 µM | 84 |
| FC(F)(F)Oc1cccc(-c2cnc3ccc(-c4ccncc4)nn23)c1 | cell-free assay, competition with immobilised ligand | 5 µM | 63 |
| O=C(NCCCN1CCOCC1)c1ccc(Nc2ncc(Cl)c(-c3ccc(Cl)s3)n2)cc1 | binding, competition with immobilised ligand | 1 µM | 7.8 |
| C[C@@H](c1ccc(-n2cnc3c(N)ncnc32)cc1)N1CCc2nn(C)c(Cc3ccccc3)c2C1=O | binding, competition with immobilised ligand | 0.1 µM | 76 |
| CN(C)c1ncnc(-c2ccc3nc(Nc4cc(CN5CCN(C(=O)CC(F)(F)F)CC5)ccn4)[nH]c3c2)c1Cl | cell-free assay, competition with immobilised ligand | 1 µM | 100 |
